These results are taken from paper PMC9939723 (Redox Biology, 2023).

“And” between values parts separate entries of the source, which are not always exact repeats. Equal values may be shown once. Read-outs that look alike come from different tables or passages of the source.

Series [1] concerns carbapenem-resistant Escherichia coli (BAA-2140). Put plainly: MIC by microbroth dilution against CREco. In kind it is cell-based. Conditions: 24 h incubation. The gist of the method: (§1)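 Broth microdilution per CLSI guidelines in 96-well plates. Incubated 37 °C for 24 h, then read on a microplate reader.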
A general note: In broth dilution the organism is exposed to a series of concentrations in liquid medium.

Series [2] deals with carbapenem-resistant Acinetobacter baumannii (CRAB). Put plainly: MIC by microbroth dilution against CRAB. Conditions: 24 h incubation. Type of series: cell-based. The gist of the method:
as §1

For series [3], the system named is carbapenem-resistant Klebsiella pneumonia (BAA-1705). Put plainly: MIC by microbroth dilution against CRKP. In kind it is cell-based. Conditions: 24 h incubation. The method, boiled down: as §1
Series [4] relates to CRAB-induced peritonitis. Put plainly: Murine peritonitis infection model. In kind it is in vivo, BALB/c mice. The method, boiled down:
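Male (n = 8/group) and female (n = 12/group) BALB/c mice, 18–22 g, infected i.p. with 200 μL CRAB (1 × 10^9 cfu/mL). Single i.p. dose of 5 mg/kg given 1 h post-infection; PBS as control. Survival followed for 72 h. Experiment repeated three times.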

In series [5] the test system is TrxB expression in CRAB. Put plainly: TrxB expression by qPCR. Type of series: cell-based, Acinetobacter baumannii. Conditions: 2 h. The gist of the method: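 Bacteria at initial OD600 0.4–0.5 exposed to compound and shaken 2 h at 37 °C. Total RNA extracted with a kit (lysis buffer, chloroform). TrxB mRNA measured by qPCR with 16S as internal control, 2^−ΔΔCt method, in triplicate.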

Series [6] deals with vancomycin-intermediate Staphylococcus aureus (ATCC 700699). Put plainly: MIC by microbroth dilution against VISA. In kind it is cell-based. Conditions: 24 h incubation. The gist of the method: as §1
Series [7] has as its target TrxR in CRAB (Acinetobacter baumannii, UniProt A0A0G4QN87). Put plainly: Cellular TrxR activity assay. Type of series: cell-based. Conditions: read-out: IC50 inhibition of TrxR activity in CRAB; 2 h treatment of bacteria. The gist of the method:
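Cultures at OD600 0.4–0.6 exposed to 0, 0.5, 1, 2, 5, 10, 20 μM for 2 h. Pellets washed three times in PBS and normalised to OD600 0.7 ± 0.02. TrxR assayed with a kit: NADPH-driven DTNB reduction, 2-vinylpyridine added to block GSH, activity from the rate of TNB increase at 412 nm on a plate reader.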

For series [8], the system named is CRAB. Put plainly: Checkerboard microdilution assay, antibiotic with gold complexes. To be noted: for FIC index / MIC of antibiotic: CRAB; for MIC: Acinetobacter baumannii; for MIC of antibiotic: antibiotic alone. Type of series: cell-based, Acinetobacter baumannii. The gist of the method:
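Checkerboard in 96-well plates. Inoculum diluted per the CLSI broth microdilution method. Gold complex 0–20 μM crossed with antibiotic 0–240 μM. Growth inhibition read as OD600 on a plate reader.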

For series [9], the system named is carbapenem-resistant Pseudomonas aeruginosa (BAA-2108). Put plainly: MIC by microbroth dilution against CRPA. In kind it is cell-based. To be noted: 24 h incubation. The gist of the method:
as §1

Series [10] has as its target T1, purified rat liver TrxR (Rattus norvegicus, UniProt O89049).
T1 sequence (O89049 1-499): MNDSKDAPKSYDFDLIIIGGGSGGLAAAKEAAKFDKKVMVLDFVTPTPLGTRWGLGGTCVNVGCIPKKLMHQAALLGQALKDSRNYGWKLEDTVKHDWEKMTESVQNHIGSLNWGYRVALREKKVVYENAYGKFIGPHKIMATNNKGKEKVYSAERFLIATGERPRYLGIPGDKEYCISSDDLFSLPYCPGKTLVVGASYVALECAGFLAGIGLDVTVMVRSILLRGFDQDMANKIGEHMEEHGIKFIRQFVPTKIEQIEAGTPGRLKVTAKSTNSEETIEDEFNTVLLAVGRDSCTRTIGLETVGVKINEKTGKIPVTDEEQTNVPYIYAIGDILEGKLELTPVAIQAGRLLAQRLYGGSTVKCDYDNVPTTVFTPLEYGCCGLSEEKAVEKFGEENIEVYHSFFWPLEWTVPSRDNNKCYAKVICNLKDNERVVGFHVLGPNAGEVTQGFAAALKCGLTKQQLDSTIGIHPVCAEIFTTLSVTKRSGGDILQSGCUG
To be noted: read-out: IC50 purified TrxR activity; previous report ref 38; cited from earlier work.

TrxR in CRAB, sequence (A0A0G4QN87 1-315): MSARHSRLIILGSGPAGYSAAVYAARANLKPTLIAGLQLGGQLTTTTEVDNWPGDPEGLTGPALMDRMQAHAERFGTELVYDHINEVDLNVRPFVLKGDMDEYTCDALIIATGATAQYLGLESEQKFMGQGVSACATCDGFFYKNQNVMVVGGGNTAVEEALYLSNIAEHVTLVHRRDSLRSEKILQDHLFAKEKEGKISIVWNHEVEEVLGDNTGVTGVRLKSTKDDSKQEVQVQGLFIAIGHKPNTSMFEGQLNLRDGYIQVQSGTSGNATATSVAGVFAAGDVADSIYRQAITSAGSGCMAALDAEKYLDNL

Consider `CC(=O)OC[C@H]1O[C@@H]([S-])[C@H](OC(C)=O)[C@@H](OC(C)=O)[C@@H]1OC(C)=O.CCP(CC)CC.[Au+]` [Auranofin], for which the “MIC CREco” value in series [1] is 40 μM and 27.12 μg/mL. Also, the “MIC CRAB” value in series [2] was 20 μM and 13.56 μg/mL. Further, the “MIC CRKP” value in series [3] is 40 μM and 27.12 μg/mL. Moreover, the “mice surviving to 34 h” value in series [4] (female BALB/c, n = 12, i.p. 5 mg/kg 1 h after infection) is “seven of the twelve mice”. Besides, in series [4] (male BALB/c, n = 8, single i.p. 5 mg/kg 1 h after infection), the “mice surviving to 24 h” value is listed as “four of the eight mice”. Besides, in series [5], the “expression of TrxB (mRNA)” value is “no effect”. Moreover, the “MIC VISA” value in [6] is 0.34 μg/mL and 0.5 μM. Besides, the results for the IC50 in series [7] and in series [10] were 6.31 µM and 0.0826 µM, respectively. Further, the values for the FIC index in series [8] (gold complex in combination with cefotaxime) and in series [8] (gold complex in combination with imipenem) were 0.625 and 0.75, respectively. In series [9], the “MIC CRPA” value was 40 μM and 27.12 μg/mL.
Regarding `CO/N=C(\C(=O)N[C@@H]1C(=O)N2C(C(=O)O)=C(COC(C)=O)CS[C@H]12)c1csc(N)n1` [Cefotaxime], the minimal inhibitory concentration (MIC) in series [8] (read-out: MIC of cefotaxime in the presence of H7) and in [8] (read-out: MIC of cefotaxime in the presence of H8) was 30 µM each time. For the same molecule, the MIC of antibiotic in series [8] is 240 µM.
For `C[C@@H](O)[C@H]1C(=O)N2C(C(=O)O)=C(SCCN=CN)C[C@H]12` [Imipenem], the MIC of antibiotic in series [8] was determined as 240 µM.

As usually defined, the IC50 is the midpoint of a concentration-inhibition curve. In general, MIC refers to the least concentration at which growth counts as inhibited.
